In ChEMBL document CHEMBL4024777, “Discovery of LY3104607: A Potent and Selective G Protein-Coupled Receptor 40 (GPR40) Agonist with Optimized Pharmacokinetic Properties to Support Once Daily Oral Treatment in Patients with Type 2 Diabetes Mellitus” (J Med Chem, 2018):
Active and inactive are the calls of the source. The rule behind the calls is not given here.

Assays:
[1] = AUC (0 to 24 hrs) in Sprague-Dawley rat at 500 mg/kg, po; assay type: ADME, organism-based; design: dose 500 mg/kg, time < 24 hr, route oral; details: in vivo
[2] = Cmax in Beagle dog at 30 mg/kg, po; assay type: ADME, organism-based, Canis lupus familiaris; design: dose 30 mg/kg, route oral; details: in vivo
[3] = AUC (0 to 24 hrs) in Sprague-Dawley rat at 100 mg/kg, po; assay type: ADME, organism-based; design: dose 100 mg/kg, time < 24 hr, route oral; details: in vivo
[4] = target: T1, Free fatty acid receptor 1 (Homo sapiens, UniProt O14842); test: Agonist activity at human PK-tagged GPR40 expressed in HEK293 cells assessed as EA-tagged beta-arrestin recruitment after 90 mins in presence of 1 % heat inactivated FBS by beta-galactosidase reporter gene assay relative to untreated control; assay type: cell-based
[5] = Oral bioavailability in Beagle dog at 3 mg/kg; assay type: ADME, organism-based, Canis lupus familiaris; details: in vivo
How it was run: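 Fasted dogs dosed orally at 3 mg/kg. […] Bioavailability is derived relative to the 1 mg/kg IV dose.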

[6] = Cmax in Sprague-Dawley rat at 1 mg/kg, po; assay type: ADME, organism-based; design: dose 1 mg/kg, route oral; details: in vivo
[7] = Metabolic stability in mouse microsomes assessed as compound metabolized after 30 mins; assay type: ADME, Microsome; details: read-out: Drug metabolism
How it was run: (§1)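 Compound incubated 30 min with liver microsomes from mouse, rat, dog or human. Percent of compound metabolized recorded, as mean (SEM, n).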

[8] = AUC (0 to 24 hrs) in Beagle dog at 100 mg/kg, po; assay type: ADME, organism-based, Canis lupus familiaris; design: time < 24 hr, dose 100 mg/kg, route oral; details: in vivo
[9] = target: T1, Free fatty acid receptor 1; test: Agonist activity at human GPR40 receptor expressed in HEK293 cells assessed as increase in intracellular calcium flux after 2.5 hrs measured over 3 mins by calcium 4 dye-based FLIPR assay relative to linoleic acid; assay type: functional, cell-based; design: Activity: concentration or dose not given beside the values
How it was run: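 Human GPR40 calcium flux was read on FLIPR. Percent stimulation is expressed against the response to 100 uM linoleic acid.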

[10] = Cmax in Beagle dog at 300 mg/kg, po; assay type: ADME, organism-based, Canis lupus familiaris; design: dose 300 mg/kg, route oral; details: in vivo
[11] = Metabolic stability in human microsomes assessed as compound metabolized after 30 mins; assay type: ADME, Microsome; details: read-out: Drug metabolism; how it was run: as §1
[12] = Cmax in Sprague-Dawley rat at 10 mg/kg, po; assay type: ADME, organism-based; design: dose 10 mg/kg, route oral; details: in vivo
[13] = Tmax in Sprague-Dawley rat at 1 mg/kg, po; assay type: ADME, organism-based; details: in vivo
How it was run: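 Fasted rats given oral doses of 1 mg/kg. […] Bioavailability is calculated against the 1 mg/kg IV group.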

[14] = Metabolic stability in dog microsomes assessed as compound metabolized after 30 mins; assay type: ADME, Canis lupus familiaris, Microsome; details: read-out: Drug metabolism; how it was run: as §1
[15] = Intrinsic clearance in human microsomes; assay type: ADME, Microsome
[16] = AUC (0 to 24 hrs) in Beagle dog at 300 mg/kg, po; assay type: ADME, organism-based, Canis lupus familiaris; design: time < 24 hr, dose 300 mg/kg, route oral; details: in vivo
[17] = Protein binding in plasma (unknown origin) by equilibrium dialysis assay; assay type: ADME, cell-free; details: read-out: PPB
[18] = AUC (0 to 24 hrs) in Beagle dog at 3 mg/kg, po; assay type: ADME, organism-based, Canis lupus familiaris; design: time < 24 hr, dose 3 mg/kg, route oral; details: in vivo
Rattus norvegicus = test: Toxicity in Zucker fa/fa rat assessed as change in body weight at 1 to 10 mg/kg, po; assay type: organism-based; details: in vivo
How it was run: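 Male Zucker fa/fa rats, 10 weeks old, given daily oral doses of 1, 3 or 10 mg/kg for 21 days. Body weight and food consumption tracked, with a reference agonist as positive control.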

[19] = target: Voltage-gated inwardly rectifying potassium channel KCNH2 (Homo sapiens, UniProt Q12809); test: Inhibition of human ERG at 100 uM
[20] = Tmax in Sprague-Dawley rat at 100 mg/kg, po; assay type: ADME, organism-based; details: in vivo
[21] = target: Free fatty acid receptor 1 (Rattus norvegicus, UniProt Q8K3T4); test: Agonist activity at rat PK-tagged GPR40 expressed in human U2OS cells assessed as EA-tagged beta-arrestin recruitment after 90 mins in presence of 1 % heat inactivated FBS by beta-galactosidase reporter gene assay; assay type: cell-based
How it was run: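 β-Arrestin recruitment used rat GPR40 in the presence of 1% FBS. EC50 and % maximal stimulation are reported with SEM and n.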

[22] = Cmax in Beagle dog at 100 mg/kg, po; assay type: ADME, organism-based, Canis lupus familiaris; design: dose 100 mg/kg, route oral; details: in vivo
[23] = target: T2, Peroxisome proliferator-activated receptor gamma (Homo sapiens) (UniProt P37231); test: Agonist activity at […] human PPARgamma expressed in African green monkey CV1 cells up to 30 uM after 24 hrs by luciferase reporter gene assay; assay type: cell-based
T2 sequence (whole entry): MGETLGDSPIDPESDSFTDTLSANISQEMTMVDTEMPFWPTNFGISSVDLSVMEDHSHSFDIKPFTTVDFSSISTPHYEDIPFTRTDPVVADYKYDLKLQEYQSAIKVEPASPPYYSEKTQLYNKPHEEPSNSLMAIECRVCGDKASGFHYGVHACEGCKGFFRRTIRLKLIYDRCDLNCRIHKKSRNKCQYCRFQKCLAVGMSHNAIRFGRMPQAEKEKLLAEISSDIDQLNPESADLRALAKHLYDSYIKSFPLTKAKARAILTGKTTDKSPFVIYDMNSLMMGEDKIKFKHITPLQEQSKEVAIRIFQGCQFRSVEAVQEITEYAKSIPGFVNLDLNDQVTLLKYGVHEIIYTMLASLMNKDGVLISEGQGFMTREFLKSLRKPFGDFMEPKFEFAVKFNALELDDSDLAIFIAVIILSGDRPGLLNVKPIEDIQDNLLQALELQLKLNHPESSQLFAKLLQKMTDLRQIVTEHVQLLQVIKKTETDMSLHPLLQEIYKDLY
How it was run: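 PPAR alpha, delta and gamma binding and functional activity were each tested at concentrations up to 30 µM.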

[24] = target: T1, Free fatty acid receptor 1; test: Agonist activity at human GPR40 receptor expressed in HEK293 cells assessed as increase in intracellular calcium flux after 2.5 hrs measured over 3 mins in presence of 0.1% serum albumin by calcium 4 dye-based FLIPR assay; assay type: functional, cell-based
[25] = Drug metabolism in rat hepatocytes assessed as metabolite-A formation; assay type: ADME, cell-based, Hepatocyte
[26] = target: Free fatty acid receptor 1 (Rattus norvegicus) (UniProt Q8K3T4); test: Agonist activity at GPR40 in Sprague-Dawley rat islets assessed as glucose-stimulated insulin secretion levels at 10 uM in presence of 11.2 mM glucose by ELISA (reference value: 6.24 ng/ml)
[27] = Clearance in Sprague-Dawley rat at 1 mg/kg, iv; assay type: ADME, organism-based; details: in vivo
[28] = Solubility of the compound in DMSO at pH 7.4 by aqueous precipitation assay; assay type: physicochemical
How it was run: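 DMSO stock diluted into aqueous buffer at pH 7.4 in a precipitation assay. Result reported as the last soluble concentration, upper limit 100 µM.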

[29] = Cmax in Beagle dog at 3 mg/kg, po; assay type: ADME, organism-based, Canis lupus familiaris; design: dose 3 mg/kg, route oral; details: in vivo
[30] = Cmax in Sprague-Dawley rat at 500 mg/kg, po; assay type: ADME, organism-based; design: dose 500 mg/kg, route oral; details: in vivo
Cytochrome P450 2D6 = Cytochrome P450 2D6 (Homo sapiens, UniProt P10635); test: Inhibition of human CYP2D6; assay type: ADME
[31] = Volume of distribution at steady state in Beagle dog at 1 mg/kg, iv; assay type: ADME, organism-based, Canis lupus familiaris; details: in vivo, read-out: Vdss
[32] = Aqueous solubility of the compound at pH 7.4; assay type: physicochemical
How it was run: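 Solubility was measured by DMSO/aqueous precipitation at pH 7.4 and reported as the last soluble concentration.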

[33] = Half life in Beagle dog at 3 mg/kg, po; assay type: ADME, organism-based, Canis lupus familiaris; details: in vivo
3T3-L1 = test: Induction of adipogenesis in mouse 3T3L1 cells; assay type: functional, cell-based
How it was run: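 Adipogenesis was assessed in 3T3-L1 cells.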

T1 sequence (O14842 whole entry): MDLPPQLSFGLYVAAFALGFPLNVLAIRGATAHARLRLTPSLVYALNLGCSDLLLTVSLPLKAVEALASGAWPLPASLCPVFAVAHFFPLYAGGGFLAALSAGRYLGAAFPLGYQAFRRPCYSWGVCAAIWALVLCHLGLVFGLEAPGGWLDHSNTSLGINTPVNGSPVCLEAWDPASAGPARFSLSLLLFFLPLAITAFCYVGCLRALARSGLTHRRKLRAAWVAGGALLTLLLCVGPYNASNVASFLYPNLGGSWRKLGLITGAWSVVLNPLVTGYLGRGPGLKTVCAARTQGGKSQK
Chain of Voltage-gated inwardly rectifying potassium channel KCNH2 (Q12809 whole entry): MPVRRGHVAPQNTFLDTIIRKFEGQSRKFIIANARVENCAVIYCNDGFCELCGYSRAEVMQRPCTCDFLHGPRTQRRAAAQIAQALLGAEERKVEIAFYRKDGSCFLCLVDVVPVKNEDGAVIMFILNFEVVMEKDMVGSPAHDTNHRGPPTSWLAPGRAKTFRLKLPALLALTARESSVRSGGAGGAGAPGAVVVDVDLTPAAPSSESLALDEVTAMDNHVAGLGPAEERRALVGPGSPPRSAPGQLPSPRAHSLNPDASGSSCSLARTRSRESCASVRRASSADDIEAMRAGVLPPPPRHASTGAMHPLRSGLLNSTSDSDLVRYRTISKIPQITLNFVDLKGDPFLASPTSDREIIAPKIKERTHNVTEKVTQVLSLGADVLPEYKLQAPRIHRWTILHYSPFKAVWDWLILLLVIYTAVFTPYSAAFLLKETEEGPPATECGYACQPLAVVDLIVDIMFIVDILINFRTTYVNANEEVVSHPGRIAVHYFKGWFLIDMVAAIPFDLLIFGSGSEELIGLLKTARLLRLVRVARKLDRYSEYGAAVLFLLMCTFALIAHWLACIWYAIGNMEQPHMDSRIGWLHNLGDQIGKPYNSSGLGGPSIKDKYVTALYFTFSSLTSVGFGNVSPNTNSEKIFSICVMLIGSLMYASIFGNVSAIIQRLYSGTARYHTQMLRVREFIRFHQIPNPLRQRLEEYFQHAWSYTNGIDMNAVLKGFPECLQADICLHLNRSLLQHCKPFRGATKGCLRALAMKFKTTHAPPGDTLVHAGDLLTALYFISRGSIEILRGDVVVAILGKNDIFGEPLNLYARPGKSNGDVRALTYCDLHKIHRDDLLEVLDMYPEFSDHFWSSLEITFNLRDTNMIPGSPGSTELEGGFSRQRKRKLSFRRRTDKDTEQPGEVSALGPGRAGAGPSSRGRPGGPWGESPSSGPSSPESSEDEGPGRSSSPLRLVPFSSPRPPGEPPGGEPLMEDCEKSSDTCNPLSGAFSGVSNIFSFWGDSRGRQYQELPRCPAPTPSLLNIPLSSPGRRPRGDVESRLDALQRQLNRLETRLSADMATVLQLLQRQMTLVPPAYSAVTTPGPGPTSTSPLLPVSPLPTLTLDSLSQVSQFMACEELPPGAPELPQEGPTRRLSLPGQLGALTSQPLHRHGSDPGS
Chain of Free fatty acid receptor 1 (Rattus norvegicus) (Q8K3T4 whole entry): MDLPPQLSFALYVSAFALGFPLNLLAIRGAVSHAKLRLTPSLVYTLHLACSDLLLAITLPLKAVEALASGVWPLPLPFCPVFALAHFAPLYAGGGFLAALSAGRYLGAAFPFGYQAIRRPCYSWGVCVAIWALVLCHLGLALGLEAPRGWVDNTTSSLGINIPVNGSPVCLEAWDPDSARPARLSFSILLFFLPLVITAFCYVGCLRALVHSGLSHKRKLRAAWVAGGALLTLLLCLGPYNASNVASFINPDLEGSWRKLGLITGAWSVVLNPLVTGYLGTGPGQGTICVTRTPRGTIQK
Chain of Free fatty acid receptor 1 (Rattus norvegicus, UniProt Q8K3T4) (Q8K3T4 whole entry): as above
Chain of Cytochrome P450 2D6 (P10635 whole entry): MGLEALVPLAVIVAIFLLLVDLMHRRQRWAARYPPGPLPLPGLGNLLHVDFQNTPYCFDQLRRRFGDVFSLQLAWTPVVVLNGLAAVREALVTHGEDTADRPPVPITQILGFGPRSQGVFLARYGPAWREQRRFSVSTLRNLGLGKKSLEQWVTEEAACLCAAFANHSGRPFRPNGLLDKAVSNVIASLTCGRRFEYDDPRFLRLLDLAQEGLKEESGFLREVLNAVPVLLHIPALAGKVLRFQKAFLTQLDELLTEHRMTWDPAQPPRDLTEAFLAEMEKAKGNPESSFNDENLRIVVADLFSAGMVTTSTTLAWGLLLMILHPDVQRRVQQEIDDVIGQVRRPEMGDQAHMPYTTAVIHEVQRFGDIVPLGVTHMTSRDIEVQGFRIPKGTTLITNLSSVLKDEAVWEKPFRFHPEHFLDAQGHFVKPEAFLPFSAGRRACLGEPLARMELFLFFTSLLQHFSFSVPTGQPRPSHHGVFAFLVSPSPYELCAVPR

AUC(0-t) at 24 h [1]: 4790 µg·h/mL
Cmax [2]: 126 µg/mL
AUC(0-t) at 24 h [3]: 2870 µg·h/mL
%max [4]: 124%
bioavailability [5]: 83%
Cmax [6]: 3.38 µg/mL
metabolised at 0.5 h [7]: 7%
AUC(0-t) at 24 h [8]: 3320 µg·h/mL
Activity [9]: 54%
Cmax [10]: 277 µg/mL
metabolised at 0.5 h [11]: 5%
Cmax [12]: 23.7 µg/mL
Tmax [13]: 0.25 h
metabolised at 0.5 h [14]: 5%
K [15]: < 0.0009 h⁻¹
AUC(0-t) at 24 h [16]: 4010 µg·h/mL
fraction unbound [17]: < 0.01
AUC(0-t) at 24 h [18]: 52.8 µg·h/mL
Tmax [20]: 5.3 h
EC50 [21]: 14 nM
Cmax [22]: 260 µg/mL
Activity [23]: inactive
Activity [24]: Active
Drug metabolism [25]: Metabolite_Detected
Activity [26]: 19.4 ng/mL
clearance [27]: 1.32 mL/min/kg
solubility kinetic [28]: > 100 µM
Cmax [29]: 9.9 µg/mL
Cmax [30]: 281 µg/mL
IC50 (Cytochrome P450 2D6): > 60000 nM
Vd [31]: 0.27 L/kg
solubility [32]: > 100 µM
half-life [33]: 5.49 h
SMILES: CC#C[C@@H](CC(=O)O)c1ccc(OCc2ccc3nc(-c4c(C)cccc4C)nn3c2)cc1
Activity (Rattus norvegicus): Non-Toxic
inhibition (INH) [19]: Not Active
Activity (3T3-L1): inactive
